# Results of several laboratories.
# Protocols differ between the studies behind these lines.
# CYP3A4: Cytochrome P450 3A4 (CYP3A4, Homo sapiens, UniProt P08684)
SMILES,tested on,assay,system,setting,measurement,result
CN(C)c1ncnc2c1ncn2[C@@H]1O[C@H](CCl)[C@@H](NC(=O)[C@@H](CSC(c2ccccc2)c2ccccc2)NC(=O)OC(C)(C)C)[C@H]1O,Vero,"cell growth or viability, MTT",,,CC50,67.4 µM
Cn1cc(Nc2nc(N)nc(-c3cccc(-n4ccc5cc(C6CC6)cc(F)c5c4=O)c3CO)n2)cn1,,,"human, plasma","oral, 900 mg, single dose, fasted, suspension",Vd/F,212 L
COc1ccc2c(c1)C[C@H]1[C@@H](OC(=O)c3ccccc3)[C@H](OC(C)=O)C(COC(=O)c3ccccc3)=C[C@H]1O2,RAW264.7,"cell growth or viability, MTT",,"15 µM, 24 h",viability,91.9%
CCN1CCN(Cc2ccc(NC(=O)c3ccc(C)c(NC(=O)c4cncc(-c5cccs5)c4)c3)cc2C(F)(F)F)CC1,,,"mouse, plasma","intraperitoneal, 30 mg/kg, single dose",Cmax,716 ng/mL
Cl.[2H]C([2H])([2H])CC(=O)c1cnc(NC(=O)C2CC2)cc1Nc1cccc(-c2ncn(C([2H])([2H])[2H])n2)c1OC,,,"human, plasma","oral, 10 mg, multiple doses, once daily, fasted",Vd/F,167 L
COc1ccc2[nH]c([S+]([O-])Cc3ncc(C)c(OC)c3C)nc2c1 (centres unmarked),CYP3A4,"enzyme activity, inhibitor",,"30 µM, 1 h, pH 7.4",inhibition,50 to 60%
COc1ccc2c(c1)C[C@]1(OC)C(=O)/C(=C(O)\C=C\c3ccccc3)C(=O)C[C@]1(OC)O2,RAW264.7,"cell growth or viability, MTT",,"15 µM, 24 h",viability,92.8%
COc1cc(O)c2c(c1)C(=O)c1cc(C)cc(O)c1C2=O,CYP3A4,"enzyme activity, inhibitor","human, liver microsomes","pH 7.4, testosterone probe",Ki,6.07 µM
CC(=O)OC[C@@]1(COC(=O)c2ccccc2)O[C@H]1/C=C\COC(=O)c1ccccc1,RAW264.7,"cell growth or viability, MTT",,"15 µM, 24 h",viability,99.8%
Cc1ccc(C(=O)Nc2ccc(CN3CCN(C)CC3)c(C(F)(F)F)c2)cc1C#Cc1cnc2[nH]ncc2c1,,,"human, plasma","oral, 20 mg, healthy volunteers",Vd/F,8220 L
CNC(=O)n1ccc2cc(Oc3ccnc(NC(=O)c4ccc(C5CCN(CCO)CC5)cc4)c3)c(OCCOC)cc21,,,"human, plasma","oral, 35 mg, single dose, fasted, healthy volunteers",Vd/F,11800 L
NC(=S)NN=Cc1ncccc1N,,,"human, plasma",oral,Vd/F,223 L
CC(=O)O[C@@]12CO[C@@H]1C[C@H](O)[C@@]1(C)C(=O)[C@H](O)C3=C(C)[C@@H](OC(=O)[C@H](O)[C@@H](NC(=O)OC(C)(C)C)c4ccccc4)C[C@@](O)([C@@H](OC(=O)c4ccccc4)[C@H]21)C3(C)C,,,"male Kunming mouse, lung","oral, 20 mg/kg",Cmax,142 ng/g
COCCCOc1ccnc(C[S+]([O-])c2nc3ccccc3[nH]2)c1C (centres unmarked),CYP3A4,"enzyme activity, inhibitor",,"30 µM, 1 h, pH 7.4",inhibition,50 to 60%
